# High-throughput results: PubChem, Broad Institute
# SIRT5 inh = inhibitors of human sirtuin-5 desuccinylase. Q9NXA8. Purified SirT5, succinyl-peptide AMC, trypsin-coupled fluorescence. inhibition, % at 15 µM. actives 1.1% (n = 330,000). AID 652115; in the data active = inhibition above about 15%
# Target sequence (Q9NXA8 whole entry, looked up): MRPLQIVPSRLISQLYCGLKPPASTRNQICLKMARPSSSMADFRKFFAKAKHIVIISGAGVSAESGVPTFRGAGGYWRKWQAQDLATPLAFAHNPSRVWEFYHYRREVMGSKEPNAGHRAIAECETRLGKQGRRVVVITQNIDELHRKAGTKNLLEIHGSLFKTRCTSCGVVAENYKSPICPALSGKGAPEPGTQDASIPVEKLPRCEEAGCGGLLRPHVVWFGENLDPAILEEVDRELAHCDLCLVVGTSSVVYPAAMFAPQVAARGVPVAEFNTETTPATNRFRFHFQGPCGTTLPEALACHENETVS
# E-selectin induc = induces E-selectin expression in human endothelial cells. P16581. HUVEC E-selectin immunofluorescence imaging; normalized: neutral wells 0, TNF-alpha wells 100. activation, % at 7.58 µM. actives 0.37% (n = 260,000). AID 686992;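 active = mean E-selectin-positive cell signal at least 10% of the positive control, reached in at least 60% of replicates, without over 20% cell loss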
#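 System: HUVEC, human umbilical vein endothelial cells; quantity: 3,000 cells/well; buffer or medium: EGM-2 medium, gelatin-coated wells; dosing: single-point compound dose; detection: immunofluorescence imaging; evaluation: % PE-positive cells; benchmarks: TNF-alpha, DMSO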
# DENV2 CPE = protects cells from dengue virus 2 cytopathic effect. actives 1.7% (n = 350,000). DENV2-infected cells, cytopathic effect rescue, plate reader. CPE inhibition, % at 9.99 µM; in the data active = CPE inhibition above about 20%, passing the limit was not always enough; tested in BHK-21 cells;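 note: 0% = median of neutral control wells and 100% = median of positive control wells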
# * = called active by the depositor; · = no result given; ! = a repeat was not active. In the library only some 2.8% were active in any assay of this set; here they are far more common.
SMILES,SIRT5 inh,E-selectin induc,DENV2 CPE
Cc1noc(C)c1S(=O)(=O)Nc1ccc2c(c1)CC(=O)N([C@@H](C)CO)C[C@@H](C)[C@H](CN(C)S(=O)(=O)c1ccccc1)O2,5,0,-5
CCCNC(=O)N1CC2(CCN(CC3CCCC3)CC2)c2c(n(C)c3cc(OC)ccc23)[C@@H]1CO,0,0,-8
Cc1ccc(N2C(=O)N3[C@H](c4ccc(Br)cc4)[C@@H]4C(=O)N(C(C)(C)C)C(=O)[C@@H]4[C@]3(C)C2=O)cc1,·,·,7
COc1cc(OC)c(NS(=O)(=O)c2cc(C(=O)OCC(=O)NCC3CCCO3)ccc2OC)cc1Cl (stereo unspecified),31*,·,15
C[C@H]1CN([C@@H](C)CO)C(=O)c2cc(NC(=O)CCC(F)(F)F)ccc2O[C@H]1CN(C)Cc1ccc(C(=O)Nc2ccccc2N)cc1,·,1,10
COC(=O)c1ccc2nc(-c3ccc(C)cc3)c(Cc3ccc(C)cc3)n2c1,-3,0,-3
Cc1ccc(S(=O)(=O)N(C)C[C@@H]2OCCCC[C@@H](C)Oc3ccc(NS(=O)(=O)c4ccccc4)cc3C(=O)N([C@@H](C)CO)C[C@H]2C)cc1,19*,0,3
Cc1noc(C)c1NC(=O)Nc1ccc2c(c1)CC(=O)N([C@@H](C)CO)C[C@@H](C)[C@@H](CN(C)C(=O)Nc1ccccc1)O2,-7,0,-8
COc1ccc(NC(=O)Nc2ccc3c(c2)C(=O)N([C@@H](C)CO)C[C@@H](C)[C@@H](CN(C)S(=O)(=O)c2ccc(F)cc2)OCCCC[C@@H](C)O3)cc1,8,·,30*
C[C@H]1CN([C@@H](C)CO)C(=O)c2cccc(NC(=O)c3nc4ccccc4s3)c2O[C@@H]1CN(C)Cc1ccc(C(F)(F)F)cc1,21*,48*,-1
O=S(=O)(c1ccc(F)cc1)N1CC[C@H]2[C@H](CO)Nc3ccc(-c4ccc(F)cc4)cc3[C@H]21,·,0,14
CC(C)NC(=O)Nc1ccc2c(c1)CC(=O)N([C@H](C)CO)C[C@@H](C)[C@H](CN(C)S(=O)(=O)c1ccc(F)cc1)O2,·,-3,·
Cc1ccc(-c2ccc([C@H]3[C@@H](CO)N4C(=O)CN(C(=O)c5ccncc5)C[C@@H]34)cc2)cc1,-7,0,-4
CCC(=O)Nc1ccc2c(c1)OC[C@H](C)N(CCc1ccccc1)C[C@@H](C)[C@@H](OC)CN(C)C2=O,10,0,0
C[C@H](CO)N1C[C@H](C)[C@@H](CN(C)Cc2ccc(F)cc2)Oc2cc(Br)ccc2S1(=O)=O,4,0,-8
CC(=O)N(C)C[C@@H]1Oc2ncc(C3=CCCC3)cc2C(=O)N([C@@H](C)CO)C[C@H]1C,-2,0,19
O=C(C[C@H]1C=C[C@@H](NC(=O)C2CCOCC2)[C@H](CO)O1)Nc1ccccc1,3,0,12
COc1cccc(NC(=O)COc2cccc3c2CCNC3=O)c1,-2,·,28*
CNC(=O)C[C@H]1CC[C@@H]2[C@H](COc3ccc(NC(=O)c4ccc(F)c(F)c4)cc3C(=O)N2C)O1,-2,0,95*
O=C(C1CCOCC1)N1[C@H](CO)[C@H](c2ccccc2)C12CN(Cc1cncnc1)C2,1,0,0
COc1ccc(CN(C)C[C@@H]2OCCCC[C@H](C)Oc3ccc(NS(=O)(=O)c4ccc(F)cc4)cc3C(=O)N([C@@H](C)CO)C[C@H]2C)cc1,1,·,59*
O=C(C[C@@H]1C=C[C@@H](NC(=O)c2ccccn2)[C@H](CO)O1)NCc1cccc(F)c1,-1,0,36*
C[C@H]1CCCCO[C@H](CN(C)S(=O)(=O)c2ccc(F)cc2)[C@@H](C)CN([C@@H](C)CO)C(=O)c2cc(NC(=O)Cc3ccccc3)ccc2O1,·,1,-5
C[C@H](CO)N1C[C@H](C)[C@@H](CN(C)Cc2ccccc2)Oc2c(NC(=O)C3CCCCC3)cccc2C1=O,18*!,0,-11
C[C@@H]1CN([C@@H](C)CO)C(=O)Cc2cc(NC(=O)Nc3ccc(F)cc3)ccc2O[C@H]1CN(C)C(=O)Nc1ccc2c(c1)OCO2,1,-2,-9
